Hits are enriched below; roughly 2.1% of the tested compounds scored in any of these assays.
TDP2 absorb: human TDP2 enzyme inhibitors, primary screen, biochemical, epi absorbance, recombinant enzyme; inhibition, % at 12.8 µM; 370,000 compounds, 0.34% hits; Tyrosyl-DNA phosphodiesterase 2 (Homo sapiens), O95551; T5PNP hydrolysis, p-nitrophenol absorbance 415 nm;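 active means inhibition above the mean of all tested compounds plus 3 SD, set per campaign, cut at about 25% in these data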
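Test system: human TDP2 enzyme; Input: 120 nM TDP2 per well; Buffer or medium: Mg2+-containing Tris-HCl buffer, pH 7.5; Reagent: 5 mM T5PNP; Dosing: 12.8 µM single point, 1% DMSO; Incubation: reaction 2 h, 37 °C; Detection: p-Nitrophenol epi absorbance; Read-out: % inhibition relative to enzyme-containing and enzyme-free wells; Replicates: single well per compound.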
PP1 counter: PP1-alpha phosphatase inhibitors, primary screen, counter-screen for PP5 inhibitor project, biochemical, fluorescence, OMFP substrate, single point | Serine/threonine-protein phosphatase PP1-alpha catalytic subunit (Homo sapiens), P62136 | purified PP1alpha | inhibition, % at 6.7 µM | 320,000 compounds, 0.9% hits | AID 2235, 2010;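 active means inhibition above the mean inhibition of all tested compounds plus 3 SD, computed separately for each screening campaign, cut at about 15% in these data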
PP5 primary: PP5 phosphatase inhibitors, primary screen, biochemical, fluorescence; Serine/threonine-protein phosphatase 5 (Homo sapiens), P53041; AID 1987, 2009; purified PP5c, OMFP substrate fluorescence; inhibition, % at 6.7 µM; 320,000 compounds, 0.18% hits;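 active means inhibition above the campaign's mean inhibition across all tested compounds plus 3 SD, cut at about 9.5% in these data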
Target sequence (P53041 whole entry, looked up): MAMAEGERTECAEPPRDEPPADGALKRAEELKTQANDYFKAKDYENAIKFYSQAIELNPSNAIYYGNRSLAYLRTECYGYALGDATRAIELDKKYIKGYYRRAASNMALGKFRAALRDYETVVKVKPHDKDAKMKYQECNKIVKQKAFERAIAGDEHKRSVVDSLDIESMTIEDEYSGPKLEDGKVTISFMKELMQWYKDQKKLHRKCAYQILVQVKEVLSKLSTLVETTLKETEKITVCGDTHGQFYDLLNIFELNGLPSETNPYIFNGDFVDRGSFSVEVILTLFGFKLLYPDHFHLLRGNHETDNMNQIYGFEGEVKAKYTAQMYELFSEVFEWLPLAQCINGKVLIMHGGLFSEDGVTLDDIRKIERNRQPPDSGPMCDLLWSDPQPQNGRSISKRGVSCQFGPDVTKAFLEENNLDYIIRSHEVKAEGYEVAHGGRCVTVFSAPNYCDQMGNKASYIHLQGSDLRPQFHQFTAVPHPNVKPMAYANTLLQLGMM
GSTO1 counter: inhibitors of recombinant GSTO1, primary screen, counter-screen for RBBP9 inhibitor project, biochemical, fluorescence polarization. Glutathione S-transferase omega-1 (Homo sapiens), P78417. activity-based probe fluorescence polarization. inhibition, % at 5.96 µM. 300,000 compounds, 1.1% hits. AID 1974, 2009;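 active means inhibition above the campaign mean inhibition plus 3 SD, cut at about 35% in these data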
Apaf1 inhib: inhibitors of human Apaf-1 apoptosome, primary screen, biochemical, DEVD-Rh110 fluorescence, uHTS | reconstituted apoptosome caspase-3 activity | inhibition, % at 20 µM | 330,000 compounds, 0.71% hits; active means inhibition of at least 40% at 20 µM
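Material: reconstituted apoptosome with Apaf-1, cytochrome c, caspase-9, procaspase-3, dATP. Technique: Rh110 fluorescence intensity. Buffer or medium: pH 7.5 Hepes buffer with CHAPS, BSA, DTT. Times: 30 min plus 50 min, RT.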
PP5 conf: PP5 phosphatase inhibitors, confirmation, biochemical, fluorescence, human; 460 compounds, 22% hits; inhibition, % at 6.7 µM; Purified PP5, fluorogenic phosphatase substrate; AID 2331, 2010; shares compounds with PP5 primary; in the data active means inhibition above about 9.5%
PP1 inh counter: PP1 phosphatase inhibitors, counter-screen for PP5 inhibitor project, biochemical, fluorescence, triplicate; inhibition, % at 6.7 µM; 460 compounds, 4% hits; shares compounds with PP5 primary; PP1 enzyme, fluorescent phosphatase substrate; AID 2355, 2010; in the data active means inhibition above about 16%
Large screens that a line does not name were inactive (follow-up assays come after a bar, where shown).

O=C(CSc1nnc(COc2ccc(Cl)cc2)n1Cc1ccco1)Nc1cccc2ccccc12	none (no result: PP1 counter, PP5 primary, GSTO1 counter, Apaf1 inhib)
CCOC(=O)Cc1csc(NC(=O)c2ccc(C)cc2)n1	none
Cc1ccc(S(=O)(=O)N2CCOCC2)cc1NC(=O)COC(=O)CSc1ccc(Br)cc1C	PP5 primary 11 | PP5 conf inactive | PP1 inh counter inactive
CC(C)Nc1nc(NC(C)C)nc(N(C)C(N)=O)n1	none
COc1ccc(N2C(=O)CC(NNc3nc4ccccc4s3)C2=O)cc1 (centres undefined)	PP5 primary 12.0 | PP5 conf inactive | PP1 inh counter inactive
COc1ccc(C2=NCN(c3ccc(C)cc3)C(=S)N2)cc1	PP5 primary 11 | PP5 conf inactive | PP1 inh counter inactive
CCn1nnc(-c2ccccc2NS(=O)(=O)c2ccc(S(=O)(=O)N3CCCCCC3)cc2)n1	none
CCCc1[nH]c2ccc(C#N)cc2c1CCC	PP5 primary 13 | PP5 conf inactive | PP1 inh counter inactive
Nc1[nH]c(C(=O)c2ccccc2)c(-c2ccc3ccccc3c2)c1C(=O)NC1CC1	none (no result: PP1 counter, PP5 primary, GSTO1 counter, Apaf1 inhib)
CCN(CC)C1=CC2=CC(=C(C#N)C#N)CCC2CC1 (centres undefined)	none | PP5 conf inactive | PP1 inh counter inactive
O=c1oc2ccc(Cl)cc2nc1/C=C(\O)c1cccs1	PP5 primary 12.0 | PP5 conf inactive | PP1 inh counter inactive
O=C(Nc1ccccc1-c1ccccc1)c1cccc(C(F)(F)F)c1	none
Cn1nnnc1NCc1cccc(Cl)c1Cl	PP5 primary 15 | PP5 conf inactive | PP1 inh counter inactive
COc1ccc(Br)c(C(=O)Nc2ccc(F)cc2)c1	PP5 primary 16.0 | PP5 conf inactive | PP1 inh counter inactive
COC(=O)c1cc(C(C)c2c[nH]c3ccccc23)n2ccccc12 (centres undefined)	none (no result: PP1 counter, PP5 primary, GSTO1 counter, Apaf1 inhib)
Cc1cc(N2CCNC[C@@H]2C)ccc1N1CCN(Cc2ccccc2)[C@@H](C)C1	none (no result: PP1 counter, PP5 primary, GSTO1 counter, Apaf1 inhib)
COC(=O)N1C[C@H](Oc2ncccn2)[C@H]2C[C@@H]1c1ccccc1O2	none (no result: PP1 counter, PP5 primary, GSTO1 counter, Apaf1 inhib)
CC(=O)N(/N=C1\Sc2ccccc2C1=O)c1ccccc1	none (no result: PP1 counter, PP5 primary, GSTO1 counter, Apaf1 inhib)
COC(=O)C1=C(C)N(Cc2ccccc2C(F)(F)F)C(=NCc2cc(OC)c(OC)c(OC)c2)NC1CCc1ccccc1 (centres undefined)	none (no result: PP1 counter, PP5 primary, GSTO1 counter, Apaf1 inhib)
Cc1ccc(NC(=O)C(=O)Nc2ccc(C)cn2)nc1	none
Cc1cccc(NC(=O)c2nc[nH]c2C(=O)N[C@@H](CCCCNC(=O)OC(C)(C)C)C(=O)OC(C)(C)C)c1	PP5 primary 11 | PP5 conf inactive | PP1 inh counter inactive
Cc1ccc[n+](C2=C([O-])c3ccccc3C(=O)C2=O)c1	none (no result: PP1 counter, PP5 primary, GSTO1 counter, Apaf1 inhib)
O=C(O)c1nnn(-c2cc(C(F)(F)F)cc(C(F)(F)F)c2)c1-c1ccccc1	PP5 primary 20 | PP5 conf inactive | PP1 inh counter inactive
Cc1ccccc1NC(=O)Nc1ccccc1C(=O)NCc1ccccc1	PP5 primary 17.4 | PP5 conf inactive | PP1 inh counter inactive
COc1cc2c(cc1OC)C(c1cccs1)N(C(=O)C(C)C)CC2 (centres undefined)	PP5 primary 9.9 | PP5 conf inactive | PP1 inh counter inactive
Cc1ccc([N+](=O)[O-])cc1-c1ccc(/C=N/NC(=O)CN2CCOCC2)o1	PP5 primary 12 | PP5 conf inactive | PP1 inh counter inactive
CC(C)(C)OC(=O)NCCCCCNC(=O)c1[nH]cnc1C(=O)N[C@@H](CCCCNC(=O)OC(C)(C)C)C(=O)OC(C)(C)C	PP5 primary 13 (no result: TDP2 absorb) | PP5 conf inactive | PP1 inh counter inactive

Screens as filed in PubChem BioAssay.
